Shown are actives, neighbours in structure and some others; about 2.4% of the full set was active somewhere.
Rtt109 Vps75 – inhibitors of C. albicans Rtt109/Vps75 HAT, primary screen, biochemical, ThioGlo CoA-SH fluorescence, plate reader | Histone acetyltransferase RTT109 (Candida albicans (strain SC5314 / ATCC MYA-2876)), … | purified Rtt109/Vps75, 4 h | inhibition, % at 34.9 µM | 0.16% of 330,000 active;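 active means inhibition of at least 50% in every replicate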
Target sequence (Q5AAJ8 whole entry, looked up): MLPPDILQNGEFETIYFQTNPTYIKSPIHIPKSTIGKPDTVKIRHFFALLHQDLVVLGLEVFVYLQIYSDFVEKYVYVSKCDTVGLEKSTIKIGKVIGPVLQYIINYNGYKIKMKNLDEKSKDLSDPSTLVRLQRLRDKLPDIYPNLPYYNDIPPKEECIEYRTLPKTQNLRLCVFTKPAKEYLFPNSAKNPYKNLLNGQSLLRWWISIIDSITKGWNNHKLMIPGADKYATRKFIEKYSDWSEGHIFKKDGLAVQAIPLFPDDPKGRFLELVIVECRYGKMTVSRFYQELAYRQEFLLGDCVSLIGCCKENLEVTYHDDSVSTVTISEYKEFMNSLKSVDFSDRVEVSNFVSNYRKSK
Cneo AK release – Cryptococcus neoformans cell lysis inducers, primary screen, AK release luminescence, single concentration; C. neoformans lysis, adenylate kinase release luminescence, 4 h; normalised: neutral wells 0, clomiphene wells 100; lysis activity, % at 15 µM; 0.2% of 360,000 active;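 active means mean lysis activity across replicates of at least 80%, whatever share of replicates individually reach that level; inactive means mean lysis activity below 80%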
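Assay system: C. neoformans cells. Amount: yeast cell density of 5 × 10^6 cells/mL. Technique: AK luminescence. Buffer or medium: YPD. Times: static 4 h at 37 °C with compound, 1 h detection. Dosing: single-point compound dose. Read-out: lysis from increased AK signal.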
miR122 inh – miR-122 Renilla sensor signal increase in Huh7, primary screen, miR-122 inhibitor project, cell-based, single point, plate reader; Huh7 miR-122 Renilla luciferase sensor, 48 h; neutral wells = 0, positive control = 100; activation (reporter increase), % at 12.5 µM; 0.3% of 340,000 active; AID 602342, 2012;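 active means mean replicate activation score at least 90 and every replicate individually at or above 90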;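 further: higher luciferase means less miR-122 activity so hits act as miR-122 inhibitors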
dFosB activator – activators of delta FosB homodimer, primary screen, biochemical, fluorescence polarization, TAMRA-CDK5 oligo, single point | purified delta FosB; percent of positive-control signal above neutral wells | 0.99% of 340,000 active | activation, % at 25 µM | Protein FosB (Mus musculus), P13346;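 active means mean activation above about 17%, with every replicate also reaching it, limit read from the data, passing the limit was not always enough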
Target sequence (P13346 whole entry, looked up): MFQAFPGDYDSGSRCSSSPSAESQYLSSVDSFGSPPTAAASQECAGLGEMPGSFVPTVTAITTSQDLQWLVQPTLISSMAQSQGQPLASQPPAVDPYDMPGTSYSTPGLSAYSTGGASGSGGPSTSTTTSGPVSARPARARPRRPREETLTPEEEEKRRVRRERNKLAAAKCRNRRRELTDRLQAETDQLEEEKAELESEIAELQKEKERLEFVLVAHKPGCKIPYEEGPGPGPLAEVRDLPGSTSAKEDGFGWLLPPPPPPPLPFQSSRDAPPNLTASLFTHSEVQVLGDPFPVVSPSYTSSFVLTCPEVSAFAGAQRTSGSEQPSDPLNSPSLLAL
GSIS activator – GLuc luminescence reporter in INS-1E cells, primary screen for activators of glucose-dependent secretion of insulin | INS-1E GLuc reporter insulin secretion, 2-3 h | activation, % at 16.6 µM | 0.61% of 370,000 active;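 active means lowest replicate activation of at least 40%, so every replicate reaches that level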
HIV Env fusion – inhibitors of HIV-1 Env-driven cell-cell fusion, primary screen, HeLa-JRFL effector, CEM21 target cells, luciferase; inhibition, % at 12.3 µM; AID 651610, 2012; 1.1% of 360,000 active;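 active means mean replicate inhibition score of at least 50 and every replicate individually at or above 50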
Large screens that a line does not name were inactive; [ ] = dose if it differs, or a comment.

COc1ccc2c3c([nH]c2c1)[C@@H](CO)N(C(=O)c1ccccc1)CC31CN(C(=O)Nc2cccc(F)c2)C1	none (no result: Rtt109 Vps75, Cneo AK release, miR122 inh, dFosB activator)
CCCc1cn(CC[C@H]2CC[C@@H](NS(=O)(=O)c3ccccc3Cl)[C@H](CO)O2)nn1	none (no result: Rtt109 Vps75, miR122 inh, dFosB activator)
C/C=C/c1ccc([C@H]2[C@@H](CO)N(C(C)=O)C23CN(C(=O)c2ccc(F)cc2)C3)cc1	none (no result: Rtt109 Vps75, Cneo AK release, miR122 inh, dFosB activator, HIV Env fusion)
CCc1c(C(=O)Nc2ccc(C)c(C)c2)[nH]c(C)c1C(C)=O	GSIS activator 114
O=[N+]([O-])c1ccc(CS(=O)c2ccccc2)cc1 (configuration not stated)	none (no result: Cneo AK release, miR122 inh, GSIS activator)
CC(=O)N1[C@@H](CO)[C@H](c2ccc(-c3ccccc3)cc2)[C@@H]1CNC(=O)C1CC1	Cneo AK release 95 (no result: Rtt109 Vps75, dFosB activator, HIV Env fusion)
COc1ccccc1-c1ccc2c(c1)O[C@H](CN(C)C(=O)c1ccccc1)[C@@H](C)CN([C@H](C)CO)S2(=O)=O	none (no result: Rtt109 Vps75, dFosB activator)
COc1cccc(C(C)(O)c2nc(-c3ccc(S(C)(=O)=O)cc3)cs2)c1 (configuration not stated)	HIV Env fusion 64.0 (no result: Rtt109 Vps75, dFosB activator, GSIS activator)
CN1c2ccc(C#Cc3ccccc3)cc2[C@H]2[C@H](CCN2S(=O)(=O)c2ccccc2F)[C@H]1CO	none (no result: Rtt109 Vps75, Cneo AK release, miR122 inh, dFosB activator, HIV Env fusion)
COc1cccc2c1C(=O)c1c(O)c3c(c(O)c1C2=O)C[C@@](O)(C(=O)CO)C[C@@H]3OC1CC(N)C(O)C(C)O1 (some centres not stated)	none (no result: Cneo AK release, GSIS activator)
COc1ccc(NC(=O)C(OC(=O)c2ccccc2)c2cccs2)cc1 (configuration not stated)	none (no result: Rtt109 Vps75, miR122 inh, dFosB activator, GSIS activator)
C=CCn1c(SCc2c(C)noc2C)nc2sc(C)c(C)c2c1=O	HIV Env fusion 68
CCc1ccc(OCC(=O)NNC(=O)C2CCC2)cc1	HIV Env fusion 64
CCOC(=O)c1c(NC(=O)c2ccccc2N(C)S(=O)(=O)c2ccccc2)sc2c1CCCC2	miR122 inh 162
O=P(OC1CCCCC1)(OC1CCCCC1)C(O)c1ccccc1 (configuration not stated)	miR122 inh 147, HIV Env fusion 61 (no result: GSIS activator)
C[C@@H]1CN(C)C(=O)c2cccc(N(C)C)c2O[C@@H]1CN(C)C	none (no result: Rtt109 Vps75, Cneo AK release, miR122 inh, dFosB activator, HIV Env fusion)
CCOc1ccc(CCNC(=O)COC(=O)c2nccnc2N)cc1OCC	GSIS activator 51 (no result: miR122 inh)
COc1ccc2c(c1)[nH]c1c(=O)n(/N=C/c3ccc(OC)c(CN4CCCCC4)c3)cnc12	dFosB activator 74 (no result: miR122 inh)
O=C(C[C@H]1C[C@H]2c3cc(NC(=O)C4CCC4)ccc3O[C@H]2[C@@H](CO)O1)NCc1ccc2c(c1)OCO2	HIV Env fusion 78[16.7 µM] (no result: Rtt109 Vps75, dFosB activator)
CN(Cc1cnc2nc(N)nc(N)c2n1)c1ccc(C(=O)NC(CCC(=O)O)C(=O)O)c2ccccc12 (configuration not stated)	HIV Env fusion 64 (no result: Cneo AK release)
COc1ccccc1CNC(=O)CCS(=O)(=O)Cc1ccc(C)cc1	GSIS activator 88
C[C@@H]1CN([C@H](C)CO)S(=O)(=O)c2ccc(C3=CCCC3)cc2O[C@H]1CN(C)C(=O)C1CCC1	none (no result: Rtt109 Vps75, dFosB activator)
O=C(C1CCC(Cn2c(=S)[nH]c3ccccc3c2=O)CC1)N1CCN(c2ccccc2)CC1 (configuration not stated)	HIV Env fusion inconclusive
Cc1ccc(NC(=O)CCC(=O)Nc2nnc(C3CCCCC3)s2)cc1	none (no result: Cneo AK release, miR122 inh)
C[C@H](CO)N1C[C@H](C)[C@H](CN(C)Cc2ccc(C(F)(F)F)cc2)OCc2cn(nn2)CCCC1=O	none (no result: Rtt109 Vps75, Cneo AK release, dFosB activator, HIV Env fusion)
Cc1ccc(S(=O)(=O)Nc2ccc3c(c2)C(=O)N([C@@H](C)CO)C[C@H](C)[C@@H](CN(C)S(=O)(=O)c2ccc(Cl)cc2)O3)cc1	none (no result: Rtt109 Vps75, Cneo AK release, miR122 inh, dFosB activator, HIV Env fusion)
CO[C@@H]1CN(C)C(=O)c2ccc(NC(=O)C3CC3)cc2OC[C@H](C)N(Cc2cncnc2)C[C@H]1C	none (no result: Rtt109 Vps75, Cneo AK release, dFosB activator, HIV Env fusion)
NC(N)=NS(=O)(=O)c1ccc(NC(=S)NC(=O)/C=C/c2cccs2)cc1	dFosB activator 62 (no result: Cneo AK release, miR122 inh)
CC(=O)Nc1ccc(Nc2nnc(-c3ccc(C)c(S(=O)(=O)NCC4CCCO4)c3)c3ccccc23)cc1 (configuration not stated)	none (no result: GSIS activator)
C=CC(C)n1c(Br)nc2c1c(=O)[nH]c(=O)n2C (configuration not stated)	miR122 inh 154 (no result: Cneo AK release)
CO[C@@H](CN(C)S(=O)(=O)c1ccc(Cl)cc1)[C@@H](C)CN([C@H](C)CO)S(=O)(=O)c1cccc(Cl)c1	HIV Env fusion 64[16.7 µM] (no result: Rtt109 Vps75, miR122 inh, dFosB activator)
O=C(NCc1ccc2c(c1)OCO2)c1ccc(CS(=O)Cc2cccc(Cl)c2)o1 (configuration not stated)	Rtt109 Vps75 52
CO[C@H]1CC[C@H]2CCN(C)C(=O)[C@H](C)[C@@H](OC)CN(C)C(=O)c3cc(C#N)ccc3OC[C@H]1O2	none (no result: Rtt109 Vps75, miR122 inh, dFosB activator)
Cc1ccc(NC(=S)N(CCCN2CCCC2)Cc2cccn2Cc2ccc(Cl)cc2)cc1C	Rtt109 Vps75 62, dFosB activator 32
CCC(=O)Nc1ccc2c(c1)OC[C@H](C)N(C(=O)CN(C)C)C[C@H](C)[C@H](OC)CN(C)C2=O	none (no result: Rtt109 Vps75, dFosB activator)
C[C@@H]1CCCCO[C@H](CN(C)C(=O)c2ccccc2)[C@@H](C)CN([C@@H](C)CO)C(=O)c2cc(NC(=O)c3ccccc3)ccc2O1	Cneo AK release 96 (no result: Rtt109 Vps75, dFosB activator)
CCCNC(=O)N1[C@@H](C#N)[C@H](c2ccc(-c3cccnc3)cc2)[C@@H]1CO	none (no result: Rtt109 Vps75, miR122 inh, dFosB activator)
CCN(CC)CCn1c(=N)n(CCO)c2ccccc21	none (no result: GSIS activator, HIV Env fusion)
Cc1ccccc1C(=O)Nc1nnc(CC(=O)N/N=C/c2cn(Cc3ccccc3)c3ccccc23)s1	none (no result: Cneo AK release, miR122 inh)
COc1cccc2c1C(=O)c1c(O)c3c(c(O)c1C2=O)CC(O)(C(C)=O)CC3OC1CC(N(C)C)C(O)C(C)O1 (configuration not stated)	HIV Env fusion 58 (no result: Cneo AK release)
Cc1ccc(S(=O)(=O)N[C@H]2C=C[C@@H](CC(=O)NCCN3CCCCC3)O[C@@H]2CO)cc1	none (no result: Rtt109 Vps75, dFosB activator)
O=C(Nc1ccc(N2CCCC2)cc1)c1ccc(Cl)cc1Cl	none (no result: miR122 inh)
CCOC(=O)Cc1cc(=O)n2[nH]c(-c3ccc(C)cc3)cc2n1	GSIS activator 64.8
O=S(=O)(c1ccccc1)N1CC2(C1)[C@H](c1ccccc1)[C@H](CO)N2CC1CC1	none (no result: Rtt109 Vps75, Cneo AK release, miR122 inh, dFosB activator, HIV Env fusion)
c1ccc(-c2ccc3c(c2)c2c4n3CCN=C4CCC2)cc1	HIV Env fusion 60 (no result: GSIS activator)
C[C@H]1CN(C)C(=O)Cc2ccccc2O[C@H]1CN(C)S(C)(=O)=O	none (no result: Rtt109 Vps75, Cneo AK release, miR122 inh, dFosB activator, HIV Env fusion)
C[C@@H]1CN([C@H](C)CO)C(=O)c2cc(C#CCc3ccccc3)cnc2O[C@H]1CN(C)C(=O)C1CCC1	GSIS activator 54 (no result: Rtt109 Vps75, dFosB activator)
COc1ccc(S(=O)(=O)N(C)C[C@H]2Oc3ccc(NC(=O)C4CCCCC4)cc3CC(=O)N([C@H](C)CO)C[C@@H]2C)cc1	none (no result: Rtt109 Vps75, dFosB activator)
COc1ccccc1CN1[C@@H](CO)[C@@H](c2ccccc2)C12CN(C(=O)c1ccccn1)C2	none (no result: Rtt109 Vps75, Cneo AK release, miR122 inh, dFosB activator, HIV Env fusion)

Screening data as filed in PubChem BioAssay.
